The target of data set [1] is Casein kinase I isoform delta (Homo sapiens) (UniProt P48730). The data set is described as follows: Inhibition of CK1delta (unknown origin) at 3 uM relative to control.
The target of data set [2] is Mitogen-activated protein kinase 12 (Homo sapiens) (UniProt P53778). The data set is described as follows: Inhibition of p38MAPK gamma (unknown origin) at 10 uM relative to control.
In data set [3] the test system is Liver. The data set is described as follows: Drug metabolism in rat liver microsomes assessed as 4-(4-(4-fluorophenyl)-1-methyl-2-(methylsulfonyl)-1H-imidazol-5-yl)pyridin-2-amine formation at 10 to 100 uM. The data set is classed as ADME, microsome. The gist of the method: (§1)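 Test compound incubated at 10, 30 and 100 μM with liver microsomes from rat, Cynomolgus monkey or human, and metabolites monitored.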

The subject of data set [4] is Cynomolgus monkey. The data set is described as follows: In vivo inhibition of P38 MAPKalpha in cynomolgus monkey assessed as decrease in TNFalpha level in LPS-stimulated whole blood at 12 mg/kg, po pretreated followed by LPS addition measured after 1 day relative to control. The data set is classed as functional. The conditions noted are these: Macaca fascicularis. The method in brief: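 Cynomolgus monkeys were dosed orally, then whole blood was stimulated ex vivo with LPS. TNFα release was compared with vehicle-dosed animals.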

Data set [5] relates to Liver. Put plainly: Drug metabolism in human liver microsomes assessed as 4-(4-(4-fluorophenyl)-1-methyl-2-(methylsulfinyl)-1H-imidazol-5-yl)pyridin-2-amine formation at 10 to 100 uM. The data set is classed as ADME, microsome. The gist of the method:
as §1

For data set [6], the system named is Lymphocyte. The data set is described as follows: Clastogenicity in human lymphocytes in absence of S9 fraction by microneucleus test. The format is toxicity, cell-based. The gist of the method: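 Cytogenetic clastogenicity assay in cultured human lymphocytes, run with and without S9 mix.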
Data set [7] concerns Mus musculus. Put plainly: In vivo inhibition of P38 MAPKalpha in BALB/c mouse assessed as decrease in LPS/GalN-stimulated TNFalpha level in plasma at 10 mg/kg, po administered via gavage pretreated for 1 hr followed by LPS/GalN addition measured after 1.5 hrs relative to control. The format is functional. The gist of the method:
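Male BALB/c mice, n = 6/group, given 3, 10 or 30 mg/kg orally by gavage 1 h before i.p. D-GalN (500 mg/kg) plus LPS (1.5 μg/kg). Blood was taken by cardiac puncture and plasma TNFα measured against a vehicle-only control.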

In data set [8] the test system is Mus musculus. The data set is described as follows: Antiarthritic activity in human TNF transgenic mouse model assessed as reduction in bone erosion at 20 to 50 mg/kg/day, po for 10 weeks. The format is functional, organism-based. The gist of the method:
(§2)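 Heterozygous human TNF transgenic mice (8 per group) were dosed orally for ten weeks with 20 or 50 mg/kg/day as a methylcellulose suspension, alongside vehicle and infliximab i.p. controls. Joint swelling and grip strength were scored weekly, and hind paws were examined histologically at the end.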

For data set [9], the system named is Mus musculus. The data set is described as follows: Antiarthritic activity in human TNF transgenic mouse model assessed as reduction in paw swelling at 20 to 50 mg/kg/day, po for 10 weeks. The format is functional, organism-based. The gist of the method: as §2
Data set [10] is described as follows: Cmax in male Sprague-Dawley rat at 30 mg/kg, po by LC-MS/MS analysis. The format is ADME, organism-based. Also on record: dose 30 mg/kg, route oral. The conditions noted are these: in vivo.
In data set [11] the test system is Homo sapiens. Put plainly: AUC (infinity) in human assessed as 4-(4-(4-fluorophenyl)-1-methyl-2-(methylsulfinyl)-1H-imidazol-5-yl)pyridin-2-amine formation at 20 mg, po administered as single dose. Also on record: dose 20 mg, time infinity, route oral. The conditions noted are these: in vivo. The format is ADME, organism-based. The gist of the method:
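Placebo-controlled, single-blind, randomized, consecutive-dosing study in healthy subjects given single oral doses, with 10 mg also given fasting and fed in a crossover. Plasma parent and active metabolite were measured predose and from 0.25 to 36 h post dose. PK parameters were derived from individual concentration–time profiles and reported as means.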

Data set [12] can be described thus: Drug metabolism in human primary hepatocytes assessed as CBS-3733 formation at 10 to 100 uM. The data set is classed as ADME, cell-based, Hepatocyte.
The species entered for data set [13] is Homo sapiens. The data set is described as follows: Inhibition of PDE4 in human U937 cells assessed as [3H]cAMP hydrolysis at 1 uM relative to control. The format is cell-based.

Molecules are shown by their SMILES. Activity calls are given as the source filed them. The calls are words filed in the database; no cut-off is given here.

Chain of Mitogen-activated protein kinase 12 (Homo sapiens) (P53778 whole entry): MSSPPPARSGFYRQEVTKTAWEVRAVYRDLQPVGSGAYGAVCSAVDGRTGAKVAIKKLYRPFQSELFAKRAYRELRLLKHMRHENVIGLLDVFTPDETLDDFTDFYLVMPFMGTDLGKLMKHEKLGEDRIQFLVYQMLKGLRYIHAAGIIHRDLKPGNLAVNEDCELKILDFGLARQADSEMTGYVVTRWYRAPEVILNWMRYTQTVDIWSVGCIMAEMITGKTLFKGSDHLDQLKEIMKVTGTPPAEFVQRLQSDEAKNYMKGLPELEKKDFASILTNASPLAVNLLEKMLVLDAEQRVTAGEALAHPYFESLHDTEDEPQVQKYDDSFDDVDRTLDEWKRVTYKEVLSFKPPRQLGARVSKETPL
Chain of Casein kinase I isoform delta (Homo sapiens) (P48730 whole entry, looked up, canonical isoform): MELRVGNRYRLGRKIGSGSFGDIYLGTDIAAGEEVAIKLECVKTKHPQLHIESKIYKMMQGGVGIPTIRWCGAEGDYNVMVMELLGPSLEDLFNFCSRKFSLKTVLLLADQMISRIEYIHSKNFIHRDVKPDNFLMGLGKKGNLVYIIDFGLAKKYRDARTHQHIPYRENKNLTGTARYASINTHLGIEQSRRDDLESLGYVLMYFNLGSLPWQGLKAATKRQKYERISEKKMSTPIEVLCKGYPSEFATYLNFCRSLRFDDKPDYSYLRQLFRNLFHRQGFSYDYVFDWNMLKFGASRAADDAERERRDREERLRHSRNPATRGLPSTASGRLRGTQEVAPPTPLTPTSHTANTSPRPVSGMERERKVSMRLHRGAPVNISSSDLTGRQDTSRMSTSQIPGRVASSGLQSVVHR

Compound `Cn1c([S+](C)[O-])nc(-c2ccc(F)cc2)c1-c1ccnc(N)c1` (stereo not drawn) had an inhibition in data set [1] of 88%. Besides, in [2], the inhibition entry is “inactive”.

With `CC(=O)Nc1cc(-c2c(-c3ccc(F)cc3)nc([S+](C)[O-])n2C)ccn1` (stereo not drawn), the Drug metabolism entry in data set [3], in [5] and in [12] was “Metabolite_Detected” throughout. Further, the inhibition in vivo at 12 mg/kg in [4] stood at 50%. Besides, the Activity entry in data set [6] is reported as “Non-Toxic”. Moreover, in data set [7], the inhibition in vivo at 10 mg/kg is 84%. Besides, the result in [8] and in [9] was Active. In addition, in data set [10], the Cmax was determined as 3.4 µM. The AUC in data set [11] was found to be 6.1022 µM·h. Moreover, the inhibition in data set [13] amounted to 73%.

The values above are taken from ChEMBL document CHEMBL4028848, “Discovery of N-{4-[5-(4-Fluorophenyl)-3-methyl-2-methylsulfanyl-3H-imidazol-4-yl]-pyridin-2-yl}-acetamide (CBS-3595), a Dual p38α MAPK/PDE-4 Inhibitor with Activity against TNFα-Related Diseases” (J Med Chem, 2017).
